Data from ChEMBL document CHEMBL2429733, “Meroterpenoids with diverse ring systems from the sponge-associated fungus Alternaria sp. JJY-32” (J Nat Prod, 2013).
Where a name gives a salt, the structure may show the parent alone. Active and inactive are the calls of the source. No cut-off for these calls is given here.

What was measured:
HL-60 = assay: Cytotoxicity against human HL60 cells; type: functional, cell-based
Procedure, shortened: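 Growth of human tumour cells measured by the MTT or SRB method, with adriamycin as the positive control.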

[1] = Inhibition of LPS-induced NF-kappaB (unknown origin) activation transfected in mouse RAW264.7 cells preincubated for 2 hrs followed by LPS challenge measured after 4 hrs by luciferase reporter gene assay; type: cell-based
Procedure, shortened: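 RAW264.7 cells were seeded at 2.5 × 10^5 per well and held at 37 °C for 24 h. They were then transiently transfected with pNF-κB-Luc plasmid (0.5 μg/well) using lipofectamine 2000. After 24 h, compounds were added for 2 h, then LPS (0.1 μg/mL) for a further 4 h. Read-out was Steady-Glo luciferase, with PDTC as the positive control, and IC50 was derived.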

A549 = assay: Cytotoxicity against human A549 cells

| Compound | IC50 [1] [µM] | Activity (HL-60) | IC50 (A549) [µM] | IC50 (HL-60) [µM] |
| --- | --- | --- | --- | --- |
| CO[C@@H]1C[C@H](O)C(O)=C(C/C=C(\C)CC/C=C(\C)CC/C=C(\C)C(=O)O)C1=O | 58 | inactive | – | – |
| C/C(=C\CC[C@](C)(O)[C@@H]1CC2=C(CC[C@@H](O)C2=O)O1)CC/C=C(\C)C(=O)O | 85 | inactive | – | – |
| C/C(=C\CC[C@]1(C)OC2=C(C[C@@H]1O)C(=O)[C@H](O)CC2)CC/C=C(\C)C(=O)O | > 100 | inactive | – | – |
| CC(C)=CCCC(C)(O)[C@@H]1CC[C@@]2(C)OC3=C(C[C@@H]12)C(=O)CC[C@H]3O (stereo partly drawn) [TRICYCLOALTERNARENE C] | 75 | inactive | – | – |
| CO[C@@H]1C[C@H](O)C2=C(C[C@H]3[C@H](C(C)(O)CCC=C(C)C)CC[C@@]3(C)O2)C1=O (stereo partly drawn) [TRICYCLOALTERNARENE B] | 76 | inactive | – | – |
| COc1cccc2c1C(=O)c1c(O)c3c(c(O)c1C2=O)C[C@@](O)(C(=O)CO)C[C@@H]3O[C@H]1C[C@H](N)[C@H](O)[C@H](C)O1 [DOXORUBICIN] | – | – | 0.35 | 0.09 |
| C/C(=C\CC[C@]1(C)OC2=C(C[C@@H]1O)C(=O)CC[C@H]2O)CC/C=C(\C)C(=O)O | > 100 | inactive | – | – |
| CO[C@@H]1C[C@H](O)C(O)=C(C/C=C(\C)CC/C=C(\C)CCCC(C)C(=O)O)C1=O (stereo partly drawn) | 42 | inactive | – | – |
| S=C(S)N1CCCC1 [PYRROLIDINE DITHIOCARBAMIC ACID, AMMONIUM SALT] | 3 | – | – | – |

Continued, in another order:

| IC50 [1] [µM] | Compound | Activity (HL-60) | IC50 (A549) [µM] | IC50 (HL-60) [µM] |
| --- | --- | --- | --- | --- |
| 62 | CC(C)=CCC[C@](C)(O)[C@H](O)CC[C@](C)(O)[C@@H]1CC2=C(CC[C@@H](O)C2=O)O1 | inactive | – | – |
| 67 | C/C(=C\CC[C@](C)(O)[C@@H]1CC2=C(O1)[C@H](O)CCC2=O)CC/C=C(\C)C(=O)O | inactive | – | – |
| 39 | C/C(C=O)=C\CC[C@@H](C)C1=CC[C@@]2(C)OC3=C(C[C@@H]12)C(=O)[C@H](O)CC3 | inactive | – | – |
| 70 | C/C(=C\CC[C@](C)(O)[C@@H]1CC2=C(CC[C@@H](O)C2=O)O1)CC[C@@H](O)C(C)(C)O | inactive | – | – |
| 45 | COc1ccc(O)c(C/C=C(\C)CC/C=C(\C)CC[C@@H](O)C(C)(C)O)c1O [(+)-MONOCYCLOALTERNARENE A] | inactive | – | – |
| 52 | CC(C)=CCC[C@H](C)[C@@H]1CC[C@](C)(O)[C@]12CC1=C(O2)[C@H](O)CCC1=O [TRICYCLOALTERNARENE A] | inactive | – | – |
| 47 | C/C(=C\Cc1cc(C(=O)O)cc(O)c1O)CC/C=C(\C)CC[C@@H](O)C(C)(C)O [(+)-MONOCYCLOALTERNARENE B] | inactive | – | – |
| 50 | C/C(=C\CC[C@@H](C)C1=CC[C@@]2(C)OC3=C(C[C@@H]12)C(=O)[C@H](O)CC3)CO | inactive | – | – |
